Results taken from ChEMBL document CHEMBL3232844, “Synthesis and structure activity relationships of schweinfurthin indoles” (2014).

Assays:
Format in all cases: functional
SF-295 = assay: Cytotoxicity against human SF295 cells
Summary of the method: (§1)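 Tested in a 60-cell-line human tumor panel screen; the read-out is growth inhibition, reported as GI50 for each cell line.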

[1] = Cytotoxicity against human NCI-ADR-RES cells; summary of the method: as §1
TK-10 = assay: Cytotoxicity against human TK10 cells
Summary of the method: (§2)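 Cell line run as part of the 60-cell-line screening panel; growth inhibition was reported as a GI50 for each line.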

DU-145 = assay: Cytotoxicity against human DU145 cells; summary of the method: as §1
SNB-19 = assay: Cytotoxicity against human SNB19 cells; summary of the method: as §1
HOP-62 = assay: Cytotoxicity against human HOP62 cells; summary of the method: as §1
SK-MEL-2 = assay: Cytotoxicity against human SK-MEL-2 cells; summary of the method: as §1
KM12 = assay: Cytotoxicity against human KM12 cells; summary of the method: as §1
MDA-MB-468 = assay: Cytotoxicity against human MDA-MB-468 cells; summary of the method: as §1
ACHN = assay: Cytotoxicity against human ACHN cells; summary of the method: as §1
HT-29 = assay: Cytotoxicity against human HT-29 cells; summary of the method: as §1
BT-549 = assay: Cytotoxicity against human BT549 cells; summary of the method: as §1
A549 = assay: Cytotoxicity against human A549 cells; summary of the method: as §1
M14 = assay: Cytotoxicity against human M14 cells; summary of the method: as §1
LOX IMVI = assay: Cytotoxicity against human LOXIMVI cells; summary of the method: as §1
SNB-75 = assay: Cytotoxicity against human SNB75 cells; summary of the method: as §2
SN12C = assay: Cytotoxicity against human SN12C cells; summary of the method: as §1
SK-OV-3 = assay: Cytotoxicity against human SKOV3 cells; summary of the method: as §1
CCRF-CEM = assay: Cytotoxicity against human CCRF-CEM cells
[2] = Cytotoxicity against human OVCAR4 cells; summary of the method: as §1
HL-60(TB) = assay: Cytotoxicity against human HL-60(TB) cells
Summary of the method: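 Tested within the NCI 60-cell-line screen, with GI50 as the read-out. Values are the average of two independent experiments. The lowest concentration tested was 10 nM.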

SF-539 = assay: Cytotoxicity against human SF539 cells; summary of the method: as §1
NCI-H226 = assay: Cytotoxicity against human NCI-H226 cells; summary of the method: as §1
COLO 205 = assay: Cytotoxicity against human COLO205 cells; summary of the method: as §1
IGROV-1 = assay: Cytotoxicity against human IGROV1 cells; summary of the method: as §1
RXF 393 = assay: Cytotoxicity against human RXF393 cells; summary of the method: as §1
[3] = Cytotoxicity against human HCT15 cells; summary of the method: as §1
[4] = Cytotoxicity against human OVCAR8 cells; summary of the method: as §1
K562 = assay: Cytotoxicity against human K562 cells; summary of the method: as §1
CAKI-1 = assay: Cytotoxicity against human Caki1 cells; summary of the method: as §1
[5] = Cytotoxicity against human UACC257 cells; summary of the method: as §2
A498 = assay: Cytotoxicity against human A498 cells; summary of the method: as §1
SF-268 = assay: Cytotoxicity against human SF268 cells; summary of the method: as §1
HCC 2998 = assay: Cytotoxicity against human HCC2998 cells; summary of the method: as §1
HCT-116 = assay: Cytotoxicity against human HCT116 cells; summary of the method: as §1
786-0 = assay: Cytotoxicity against human 786-0 cells; summary of the method: as §1
MDA-MB-435 = assay: Cytotoxicity against human MDA-MB-435 cells; summary of the method: as §1
MDA-MB-231 = assay: Cytotoxicity against human MDA-MB-231 cells; summary of the method: as §1
[6] = Cytotoxicity against human UO31 cells; summary of the method: as §2
SR = assay: Cytotoxicity against human SR cells; summary of the method: as §2
NCI-H23 = assay: Cytotoxicity against human NCI-H23 cells; summary of the method: as §1
[7] = Cytotoxicity against human UACC62 cells; summary of the method: as §2
NCI-H322M = assay: Cytotoxicity against human NCI-H322M cells; summary of the method: as §1
[8] = read-out: pLC50 (the source's name) (converted)

Structure (SMILES): COc1cc(/C=C/c2cc(O)c3cc[nH]c3c2)cc2c1O[C@]1(C)CC[C@@H](O)C(C)(C)[C@H]1C2
- GI50 (SF-295; read-out: GI50): 0.23 µM
- GI50 (SF-295; read-out: pGI50 (converted)): 0.234 µM
- CC50 (SF-295; [8]): 6.03 µM
- TGI (SF-295; read-out: pTGI (converted)): 1 µM
- GI50 [1]: 2.57 µM
- CC50 [1, 8]: > 100 µM
- TGI ([1]; read-out: pTGI (converted)): 33.9 µM
- GI50 (TK-10): 5.62 µM
- LC50 (TK-10): > 100 µM
- TGI (TK-10; read-out: pTGI (converted)): 49 µM
- GI50 (DU-145): 1.15 µM
- LC50 (50% lethal concentration) (DU-145): 25.1 µM
- TGI (DU-145; read-out: pTGI (converted)): 6.76 µM
- GI50 (SNB-19): 1.32 µM
- CC50 (SNB-19; [8]): > 100 µM
- TGI (SNB-19; read-out: pTGI (converted)): 18.2 µM
- GI50 (HOP-62): 1.91 µM
- CC50 (HOP-62; [8]): > 100 µM
- TGI (HOP-62; read-out: pTGI (converted)): 8.13 µM
- GI50 (SK-MEL-2): 1.12 µM
- CC50 (SK-MEL-2; [8]): 31.6 µM
- TGI (SK-MEL-2; read-out: pTGI (converted)): 7.24 µM
- GI50 (KM12): 0.457 µM
- CC50 (KM12; [8]): 9.55 µM
- TGI (KM12; read-out: pTGI (converted)): 1.86 µM
- GI50 (MDA-MB-468): 2.45 µM
- LC50 (MDA-MB-468): > 100 µM
- TGI (MDA-MB-468; read-out: pTGI (converted)): 7.59 µM
- GI50 (ACHN): 1.1 µM
- LC50 (concentration killing 50% of cells) (ACHN): > 100 µM
- TGI (ACHN; read-out: pTGI (converted)): 14.1 µM
- GI50 (HT-29): 0.708 µM
- CC50 (HT-29; [8]): 93.3 µM
- TGI (HT-29; read-out: pTGI (converted)): 4.07 µM
- GI50 (BT-549): 0.178 µM
- CC50 (BT-549; [8]): 95.5 µM
- TGI (BT-549; read-out: pTGI (converted)): 4.57 µM
- GI50 (A549): 1.48 µM
- TGI (A549; read-out: pTGI (converted)): 3.72 µM
- GI50 (M14): 0.676 µM
- CC50 (M14; [8]): 6.17 µM
- TGI (M14; read-out: pTGI (converted)): 2.19 µM
- GI50 (LOX IMVI): 0.363 µM
- CC50 (LOX IMVI; [8]): 4.57 µM
- TGI (LOX IMVI; read-out: pTGI (converted)): 1.32 µM
- GI50 (SNB-75): 0.269 µM
- CC50 (SNB-75; [8]): > 100 µM
- TGI (SNB-75; read-out: pTGI (converted)): 4.57 µM
- GI50 (SN12C): 7.08 µM
- LC50 (SN12C): > 100 µM
- TGI (SN12C; read-out: pTGI (converted)): 67.6 µM
- GI50 (SK-OV-3): 1.51 µM
- LC50 (SK-OV-3): > 100 µM
- TGI (SK-OV-3; read-out: pTGI (converted)): 10 µM
- GI50 (CCRF-CEM): 0.525 µM
- CC50 (CCRF-CEM; [8]): > 100 µM
- TGI (CCRF-CEM; read-out: pTGI (converted)): 36.3 µM
- GI50 ([2]; OVCAR-4): 3.31 µM
- CC50 ([2]; OVCAR-4, read-out: pLC50 (the source's name) (converted)): > 100 µM
- TGI ([2]; OVCAR-4, read-out: pTGI (converted)): 34.7 µM
- GI50 (HL-60(TB)): 0.513 µM
- CC50 (HL-60(TB); [8]): > 100 µM
- TGI (HL-60(TB); read-out: pTGI (converted)): 8.71 µM
- GI50 (SF-539): 0.257 µM
- TGI (SF-539; read-out: pTGI (converted)): 1.23 µM
- GI50 (NCI-H226): 12 µM
- CC50 (NCI-H226; [8]): 70.8 µM
- TGI (NCI-H226; read-out: pTGI (converted)): 28.8 µM
- GI50 (COLO 205): 1.26 µM
- CC50 (COLO 205; [8]): 11.5 µM
- TGI (COLO 205; read-out: pTGI (converted)): 3.39 µM
- GI50 (IGROV-1): 2.29 µM
- CC50 (IGROV-1; [8]): 60.3 µM
- TGI (IGROV-1; read-out: pTGI (converted)): 10.2 µM
- GI50 (RXF 393): 0.115 µM
- LC50 (RXF 393): 0.871 µM
- TGI (RXF 393; read-out: pTGI (converted)): 0.316 µM
- GI50 ([3]; HCT-15): 0.324 µM
- CC50 ([3]; HCT-15, read-out: pLC50 (the source's name) (converted)): > 100 µM
- TGI ([3]; HCT-15, read-out: pTGI (converted)): 33.9 µM
- GI50 ([4]; OVCAR-8): 1.2 µM
- CC50 ([4]; OVCAR-8, read-out: pLC50 (the source's name) (converted)): > 100 µM
- TGI ([4]; OVCAR-8, read-out: pTGI (converted)): 30.9 µM
- GI50 (K562): 0.708 µM
- CC50 (K562; [8]): > 100 µM
- TGI (K562; read-out: pTGI (converted)): 20.4 µM
- GI50 (CAKI-1): 0.741 µM
- LC50 (CAKI-1): 20.9 µM
- TGI (CAKI-1; read-out: pTGI (converted)): 2.29 µM
- GI50 ([5]; UACC-257): 2.34 µM
- CC50 ([5]; UACC-257, read-out: pLC50 (the source's name) (converted)): 28.8 µM
- TGI ([5]; UACC-257, read-out: pTGI (converted)): 8.32 µM
- GI50 (A498): 1.55 µM
- CC50 (A498; [8]): 56.2 µM
- TGI (A498; read-out: pTGI (converted)): 8.91 µM
- GI50 (SF-268): 0.794 µM
- CC50 (SF-268; [8]): > 100 µM
- TGI (SF-268; read-out: pTGI (converted)): 34.7 µM
- GI50 (HCC 2998): 2.88 µM
- CC50 (HCC 2998; [8]): 55 µM
- TGI (HCC 2998; read-out: pTGI (converted)): 14.5 µM
- GI50 (HCT-116): 0.912 µM
- CC50 (HCT-116; [8]): 6.03 µM
- TGI (HCT-116; read-out: pTGI (converted)): 2.45 µM
- GI50 (786-0): 0.372 µM
- LC50 (concentration killing 50% of cells) (786-0): 6.31 µM
- TGI (786-0; read-out: pTGI (converted)): 1.82 µM
- GI50 (MDA-MB-435): 0.933 µM
- CC50 (MDA-MB-435; [8]): 85.1 µM
- TGI (MDA-MB-435; read-out: pTGI (converted)): 11.2 µM
- GI50 (MDA-MB-231): 1.82 µM
- LC50 (MDA-MB-231): > 100 µM
- TGI (MDA-MB-231; read-out: pTGI (converted)): 20.9 µM
- GI50 ([6]; UO-31): 0.479 µM
- LC50 ([6]; UO-31): > 100 µM
- TGI ([6]; UO-31, read-out: pTGI (converted)): 2.04 µM
- GI50 (SR): 0.302 µM
- CC50 (SR; [8]): > 100 µM
- TGI (SR; read-out: pTGI (converted)): 9.55 µM
- GI50 (NCI-H23): 1.7 µM
- CC50 (NCI-H23; [8]): 61.7 µM
- TGI (NCI-H23; read-out: pTGI (converted)): 8.13 µM
- GI50 ([7]; UACC-62): 2.19 µM
- CC50 ([7]; UACC-62, read-out: pLC50 (the source's name) (converted)): 43.7 µM
- TGI ([7]; UACC-62, read-out: pTGI (converted)): 7.24 µM
- GI50 (NCI-H322M): 3.47 µM
- CC50 (NCI-H322M; [8]): > 100 µM
- TGI (NCI-H322M; read-out: pTGI (converted)): 25.1 µM
